Measured values published in ChEMBL document CHEMBL1208685, “Synthesis, antiproliferative activity and inhibition of tubulin polymerization by anthracenone-based oxime derivatives” (Eur J Med Chem, 2010).

Experiments:
K562 = experiment: Cell growth inhibition of human K562 cells after 48 hrs; type: functional, cell-based; conditions: K562, 48 h
Method in brief: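 K562 human chronic myelogenous leukemia cells cultured in Quantum 263 medium with streptomycin and penicillin G at 37 °C, 5% CO2. Seeded at 2 × 10⁵ cells/mL, exposed 48 h to compounds in DMSO/methanol 1:1 (vehicle 0.5%). Cells counted in Neubauer chamber and expressed as % of untreated control. Triplicate wells, three experiments. IC50 by nonlinear regression.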

Tubulin (Sus scrofa) = experiment: Inhibition of tubulin polymerization using porcine brain microtubule protein

SMILES	IC50 (K562) [µM]	IC50 (Tubulin (Sus scrofa)) [µM]
O=C1c2ccccc2C(=NO)c2ccccc21	3	
COc1cccc2c1C(=O)c1c(OC)cccc1C2=NO	0.9	
O=C1c2cccc(Cl)c2/C(=N/O)c2cccc(Cl)c21	1.6	
O=C1c2cccc(Cl)c2/C(=N\O)c2cccc(Cl)c21	1.6	
O=C1c2c(Cl)cccc2C(=NO)c2cccc(Cl)c21	> 9	
COc1ccc(C(=O)ON=C2c3ccccc3C(=O)c3ccccc32)cc1	3	> 10
COc1cc(C(=O)ON=C2c3ccccc3C(=O)c3ccccc32)cc(OC)c1OC	> 12	
COc1ccc(C(=O)O/N=C2\c3cccc(Cl)c3C(=O)c3cccc(Cl)c32)cc1	12	> 10
COc1cc(C(=O)O/N=C2\c3cccc(Cl)c3C(=O)c3cccc(Cl)c32)cc(OC)c1OC	> 14	
COc1ccc(C(=O)ON=C2c3cccc(Cl)c3C(=O)c3c(Cl)cccc32)cc1	> 12	
COc1ccc(C(=O)ON=C2c3ccccc3C(=O)c3ccccc32)cc1O	2	
COc1cc(C(=O)ON=C2c3ccccc3C(=O)c3ccccc32)ccc1O	3	
COc1ccc(S(=O)(=O)ON=C2c3ccccc3C(=O)c3ccccc32)cc1	3	> 10
COc1ccc(S(=O)(=O)O/N=C2\c3cccc(Cl)c3C(=O)c3cccc(Cl)c32)cc1	> 12	
O=C1c2ccccc2C(=NOCc2ccccc2)c2ccccc21	7	
COc1ccc(CON=C2c3ccccc3C(=O)c3ccccc32)cc1	0.37	1.05
COc1cc(CON=C2c3ccccc3C(=O)c3ccccc32)cc(OC)c1OC	> 12	
COc1ccc(CON=C2c3ccccc3C(=O)c3ccccc32)cc1O	0.11	1.43
O=C1c2ccccc2C(=NOCc2ccc(Cl)cc2)c2ccccc21	10	
O=C1c2ccccc2C(=NOCc2ccc([N+](=O)[O-])cc2)c2ccccc21	> 11	
COc1ccc(CO/N=C2\c3cccc(Cl)c3C(=O)c3cccc(Cl)c32)cc1	> 12	> 10
COc1cc(CO/N=C2\c3cccc(Cl)c3C(=O)c3cccc(Cl)c32)cc(OC)c1OC	> 14	
COc1ccc(CON=C2c3cccc(Cl)c3C(=O)c3c(Cl)cccc32)cc1	> 12	
COc1ccc(CON=C2c3cccc(OC)c3C(=O)c3c(OC)cccc32)cc1	3.4	> 10
COc1ccc(CON=C2c3cccc(OC)c3C(=O)c3c(OC)cccc32)cc1O	2.4	> 10
